“And” between values parts separate entries of the source, which are not always exact repeats. Equal entries are not always repeated.
Test system: Fibroblast
Experiment: Multiplex assay against human fibroblast
Format: toxicity, cell-based
How it was run: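 Per cents of healthy-nucleus cells form the tubulin, mitochondrial-mass and membrane-permeability phenotype values. Live cells were stained at seeding with Hoechst33342, BioTracker Green Microtubule Cytoskeleton Dye, MitoTracker Red and Annexin V Alexa Fluor 680. After compound addition they were imaged on a CQ1 microscope at 37°C and 5% CO2, and CellPathfinder machine-learning gating split them into Hoechst high-intensity objects or normal cells, normal cells into healthy, pyknosed or fragmented nuclei, and pyknosed cells into mitotic or apoptotic.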

[1] = 12 h, 1 µM, compound concentration 1 uM
[2] = 12 h, 10 µM, compound concentration 10 uM
[3] = 24 h, 1 µM, compound concentration 1 uM
[4] = 24 h, 10 µM, compound concentration 10 uM
[5] = 48 h, 1 µM, compound concentration 1 uM
[6] = 48 h, 10 µM, compound concentration 10 uM

CN1CCN2c3ccccc3Cc3ccccc3C2C1.Cl (stereo not drawn) [MIANSERIN HYDROCHLORIDE]
Population Apoptotic (%) [1]: 55% and 38% | Population Fragmented Nuclei (%) [1]: 28% and 27% | Population Healthy Nuclei (%) [1]: 56% and 50% | Population Hoechst High Intensity Objects (%) [1]: 2% and 4% | Population Mitochondria Different-Phenotype (%) [1]: 0% and 5% | Population Mitotic Cells (%) [1]: 45% and 61% | Population Normal (%) [1]: 97% and 95% | Population Pyknosed Nuclei (%) [1]: 14% and 22% | Population Tubulin-Different-Phenotype (%) [1]: 31% and 56% | Total Cell Count [1]: 138 and 119 | Population Apoptotic (%) [2]: 55% and 33% | Population Fragmented Nuclei (%) [2]: 15% and 24% | Population Healthy Nuclei (%) [2]: 68% and 48% | Population Hoechst High Intensity Objects (%) [2]: 5% and 6% | Population Membrane Permeable-Phenotype (%) [2]: 1% and 3% | Population Mitochondria Different-Phenotype (%) [2]: 3% and 7% | Population Mitotic Cells (%) [2]: 44% and 66% | Population Normal (%) [2]: 94% and 93% | Population Pyknosed Nuclei (%) [2]: 15% and 27% | Population Tubulin-Different-Phenotype (%) [2]: 14% and 40% | Total Cell Count [2]: 126 and 116 | Population Apoptotic (%) [3]: 52% and 36% | Population Fragmented Nuclei (%) [3]: 32% and 30% | Population Healthy Nuclei (%) [3]: 55% and 50% | Population Hoechst High Intensity Objects (%) [3]: 2% and 3% | Population Membrane Permeable-Phenotype (%) [3]: 0% and 6% | Population Mitochondria Different-Phenotype (%) [3]: 2% and 1% | Population Mitotic Cells (%) [3]: 47% and 63% | Population Normal (%) [3]: 97% and 96% | Population Pyknosed Nuclei (%) [3]: 12% and 19% | Population Tubulin-Different-Phenotype (%) [3]: 29% and 53% | Total Cell Count [3]: 143 and 119 | Population Apoptotic (%) [4]: 61% and 48% | Population Fragmented Nuclei (%) [4]: 14% and 31% | Population Healthy Nuclei (%) [4]: 73% and 47% | Population Hoechst High Intensity Objects (%) [4]: 5% and 4% | Population Membrane Permeable-Phenotype (%) [4]: 0% and 10% | Population Mitochondria Different-Phenotype (%) [4]: 1% and 5% | Population Mitotic Cells (%) [4]: 38% and 52% | Population Normal (%) [4]: 95% | Population Pyknosed Nuclei (%) [4]: 11% and 20% | Total Cell Count [4]: 120 and 127 | Population Apoptotic (%) [5]: 78% and 46% | Population Fragmented Nuclei (%) [5]: 35% and 36% | Population Healthy Nuclei (%) [5]: 55% and 51% | Population Hoechst High Intensity Objects (%) [5]: 2% and 3% | Population Membrane Permeable-Phenotype (%) [5]: 0% and 3% | Population Mitochondria Different-Phenotype (%) [5]: 2% and 10% | Population Mitotic Cells (%) [5]: 21% and 53% | Population Normal (%) [5]: 97% and 96% | Population Pyknosed Nuclei (%) [5]: 9% and 11% | Population Tubulin-Different-Phenotype (%) [5]: 35% and 50% | Total Cell Count [5]: 151 and 116 | Population Apoptotic (%) [6]: 57% and 38% | Population Fragmented Nuclei (%) [6]: 15% and 29% | Population Healthy Nuclei (%) [6]: 71% and 55% | Population Hoechst High Intensity Objects (%) [6]: 5% and 3% | Population Membrane Permeable-Phenotype (%) [6]: 0% and 10% | Population Mitochondria Different-Phenotype (%) [6]: 2% and 1% | Population Mitotic Cells (%) [6]: 42% and 61% | Population Normal (%) [6]: 94% and 96% | Population Pyknosed Nuclei (%) [6]: 12% and 14% | Population Tubulin-Different-Phenotype (%) [6]: 16% and 37% | Total Cell Count [6]: 115 and 125

CN(C)c1ccnc2sc3c(=O)n(N4CCCCCC4)cnc3c12
Population Apoptotic (%) [1]: 42% and 30% | Population Fragmented Nuclei (%) [1]: 17% and 28% | Population Healthy Nuclei (%) [1]: 64% and 51% | Population Hoechst High Intensity Objects (%) [1]: 3% and 6% | Population Membrane Permeable-Phenotype (%) [1]: 1% and 10% | Population Mitochondria Different-Phenotype (%) [1]: 3% | Population Mitotic Cells (%) [1]: 57% and 70% | Population Normal (%) [1]: 96% and 93% | Population Pyknosed Nuclei (%) [1]: 18% and 19% | Population Tubulin-Different-Phenotype (%) [1]: 29% and 44% | Total Cell Count [1]: 144 and 162 | Population Apoptotic (%) [2]: 44% and 49% | Population Fragmented Nuclei (%) [2]: 14% and 31% | Population Healthy Nuclei (%) [2]: 58% and 30% | Population Hoechst High Intensity Objects (%) [2]: 5% and 7% | Population Mitochondria Different-Phenotype (%) [2]: 14% | Population Mitotic Cells (%) [2]: 55% and 50% | Population Normal (%) [2]: 94% and 92% | Population Pyknosed Nuclei (%) [2]: 27% and 38% | Population Tubulin-Different-Phenotype (%) [2]: 75% | Total Cell Count [2]: 141 and 145 | Population Apoptotic (%) [3]: 48% and 50% | Population Fragmented Nuclei (%) [3]: 11% and 24% | Population Healthy Nuclei (%) [3]: 67% and 55% | Population Hoechst High Intensity Objects (%) [3]: 3% and 2% | Population Membrane Permeable-Phenotype (%) [3]: 0% and 10% | Population Mitochondria Different-Phenotype (%) [3]: 3% and 2% | Population Mitotic Cells (%) [3]: 51% and 50% | Population Normal (%) [3]: 96% and 97% | Population Pyknosed Nuclei (%) [3]: 21% and 19% | Population Tubulin-Different-Phenotype (%) [3]: 27% and 49% | Total Cell Count [3]: 143 and 146 | Population Apoptotic (%) [4]: 57% and 30% | Population Fragmented Nuclei (%) [4]: 13% and 35% | Population Healthy Nuclei (%) [4]: 58% and 41% | Population Hoechst High Intensity Objects (%) [4]: 5% and 8% | Population Membrane Permeable-Phenotype (%) [4]: 0% and 22% | Population Mitochondria Different-Phenotype (%) [4]: 18% and 24% | Population Mitotic Cells (%) [4]: 42% and 69% | Population Normal (%) [4]: 94% and 91% | Population Pyknosed Nuclei (%) [4]: 28% and 22% | Population Tubulin-Different-Phenotype (%) [4]: 63% and 85% | Total Cell Count [4]: 130 and 128 | Population Apoptotic (%) [5]: 64% and 36% | Population Fragmented Nuclei (%) [5]: 19% and 36% | Population Healthy Nuclei (%) [5]: 70% and 49% | Population Hoechst High Intensity Objects (%) [5]: 2% and 3% | Population Membrane Permeable-Phenotype (%) [5]: 0% and 6% | Population Mitochondria Different-Phenotype (%) [5]: 0% and 2% | Population Mitotic Cells (%) [5]: 35% and 63% | Population Normal (%) [5]: 97% and 96% | Population Pyknosed Nuclei (%) [5]: 10% and 14% | Population Tubulin-Different-Phenotype (%) [5]: 30% and 41% | Total Cell Count [5]: 143 and 157 | Population Apoptotic (%) [6]: 73% and 50% | Population Fragmented Nuclei (%) [6]: 22% and 47% | Population Healthy Nuclei (%) [6]: 47% and 42% | Population Hoechst High Intensity Objects (%) [6]: 8% and 6% | Population Membrane Permeable-Phenotype (%) [6]: 0% and 19% | Population Mitochondria Different-Phenotype (%) [6]: 25% and 13% | Population Mitotic Cells (%) [6]: 26% and 50% | Population Normal (%) [6]: 91% and 93% | Population Tubulin-Different-Phenotype (%) [6]: 76% and 86% | Total Cell Count [6]: 138 and 131

Source: ChEMBL document CHEMBL5724801, “EUbOPEN Chemogenomics Library - Multiplex” (2024)
